Assay results published in ChEMBL document CHEMBL1142981, “Identification and synthesis of a novel selective partial PPARdelta agonist with full efficacy on lipid metabolism in vitro and in vivo” (J Med Chem, 2007).

How the values were obtained:
[1] = molecular target: T1, Peroxisome proliferator-activated receptor delta (Mus musculus, UniProt P35396); assay: (§1) Agonist activity at mouse PPAR delta expressed in HEK293 cells by PPAR-GAL4 transactivation assay; type: functional, cell-based
T1 sequence (P35396 whole entry): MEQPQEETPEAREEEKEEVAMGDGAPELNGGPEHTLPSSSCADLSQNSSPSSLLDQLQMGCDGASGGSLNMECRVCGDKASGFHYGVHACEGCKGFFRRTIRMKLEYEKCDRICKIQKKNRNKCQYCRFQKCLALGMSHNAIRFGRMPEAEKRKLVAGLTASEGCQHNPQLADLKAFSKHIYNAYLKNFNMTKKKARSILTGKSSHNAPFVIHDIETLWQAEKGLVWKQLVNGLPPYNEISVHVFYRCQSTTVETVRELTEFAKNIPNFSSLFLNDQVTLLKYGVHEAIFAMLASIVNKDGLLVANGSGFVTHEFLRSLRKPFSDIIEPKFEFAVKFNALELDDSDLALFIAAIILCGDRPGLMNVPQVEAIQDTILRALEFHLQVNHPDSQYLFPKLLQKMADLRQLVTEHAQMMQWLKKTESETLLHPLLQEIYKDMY

[2] = molecular target: T2, Peroxisome proliferator-activated receptor delta (Mus musculus) (UniProt P35396); assay: as §1; type: functional, cell-based
T2 sequence (whole entry): T1 sequence (P35396 whole entry)

[3] = Clearance in Sprague-Dawley rat at 1.06 mg/kg, iv; type: ADME, organism-based; set-up: dose 1.06 mg/kg, route intravenous; details: in vivo
In short: (§2)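 Male SD rats dosed once i.v. or p.o. (n = 8 per route), vehicle 5% ethanol, 10% HPCD, phosphate buffer pH 7.5-8.0. One animal sacrificed at each of 5, 15, 30, 60, 90, 120, 240 and 360 min; EDTA plasma analysed by high turbulence LC-MS/MS. Each data point represents one animal.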

[4] = molecular target: T3, Peroxisome proliferator-activated receptor alpha (Homo sapiens) (UniProt Q07869); assay: Activity at human liver PPAR alpha expressed in HEK293 cells by GAL4 transactivation assay relative to NNC61-4655; type: cell-based
T3 sequence (whole entry): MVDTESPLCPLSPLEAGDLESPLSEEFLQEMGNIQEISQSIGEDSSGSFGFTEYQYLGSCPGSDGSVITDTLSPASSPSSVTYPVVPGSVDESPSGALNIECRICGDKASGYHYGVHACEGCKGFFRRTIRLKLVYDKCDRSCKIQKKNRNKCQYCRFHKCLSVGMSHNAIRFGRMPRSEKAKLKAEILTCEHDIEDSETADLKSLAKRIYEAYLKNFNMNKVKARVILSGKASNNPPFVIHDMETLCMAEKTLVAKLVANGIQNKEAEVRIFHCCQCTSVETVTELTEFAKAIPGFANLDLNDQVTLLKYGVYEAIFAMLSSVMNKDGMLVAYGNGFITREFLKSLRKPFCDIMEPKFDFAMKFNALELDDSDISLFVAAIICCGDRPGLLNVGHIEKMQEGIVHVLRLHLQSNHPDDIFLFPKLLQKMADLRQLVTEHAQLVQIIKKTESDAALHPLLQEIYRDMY

Mus musculus [5] = assay: Decrease in HbA1c level in human ApoB100/CETP transgenic mouse at 20 mg/kg, po after 6 weeks relative to control; type: functional; set-up: scale not given: the % may be the effect or the level left
Mus musculus [6] = assay: Decrease in HbA1c level in human ApoB100/CETP transgenic mouse at 5 mg/kg, po after 6 weeks relative to control; type: functional; set-up: scale not given: the % may be the effect or the level left
Mus musculus [7] = assay: Increase in HDL level in human ApoB100/CETP transgenic mouse at 5 mg/kg, po after 6 weeks relative to control; type: functional
Mus musculus [8] = assay: Increase in total cholesterol level in human ApoB100/CETP transgenic mouse at 20 mg/kg, po after 6 weeks relative to control; type: functional
[9] = Plasma Cmax in Sprague-Dawley rat at 2.06 mg/kg, po; type: ADME, organism-based; set-up: dose 2.06 mg/kg, route oral
In short: (§3)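 Male SD rats received a single p.o. or i.v. dose (n = 8 per route) in 5% ethanol, 10% HPCD and phosphate buffer, pH 7.5-8.0. At 5, 15, 30, 60, 90, 120, 240 and 360 min one rat was sacrificed per time point. EDTA plasma was assayed by high turbulence LC-MS/MS. Cmax and bioavailability were taken from oral dosing; volume of distribution is at steady state.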

Mus musculus [10] = assay: Decrease in insulin level in human ApoB100/CETP transgenic mouse at 5 mg/kg, po after 6 weeks by ELISA relative to control; type: functional; set-up: scale not given: the % may be the effect or the level left
Mus musculus [11] = assay: Decrease in triglycerides level in human ApoB100/CETP transgenic mouse at 10 mg/kg, po after 6 weeks relative to control; type: functional; set-up: scale not given: the % may be the effect or the level left
[12] = Half life in Sprague-Dawley rat at 2.06 mg/kg, po; type: ADME, organism-based; set-up: dose 2.06 mg/kg, route oral; details: in vivo; in short: as §2
Mus musculus [13] = assay: Increase in total ketone bodies level in human ApoB100/CETP transgenic mouse at 5 mg/kg, po after 6 weeks relative to control; type: functional
L6 [14] = assay: Effect on increase in fatty acid oxidation in rat L6 cells relative to GW-501516; type: functional; set-up: concentration or dose not given beside the values
In short: (§4)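 Rat L6 myoblasts differentiated 5 days in 2% serum, then treated 42 h with compound (refreshed at 24 h), followed by 6 h with 0.4 mM palmitate containing [9,10-3H]-palmitic acid on 2% fatty-acid-free BSA. Stopped with 10% TCA; released 3H-H2O collected by overnight equilibration at 50 °C and counted.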

Mus musculus [15] = assay: Decrease in triglycerides level in human ApoB100/CETP transgenic mouse at 20 mg/kg, po after 6 weeks relative to control; type: functional; set-up: scale not given: the % may be the effect or the level left
Mus musculus [16] = assay: Decrease in LDL level in human ApoB100/CETP transgenic mouse at 5 mg/kg, po after 6 weeks relative to control; type: functional; set-up: scale not given: the % may be the effect or the level left
Mus musculus [17] = assay: Decrease in LDL level in human ApoB100/CETP transgenic mouse at 20 mg/kg, po after 6 weeks relative to control; type: functional; set-up: scale not given: the % may be the effect or the level left
Mus musculus [18] = assay: Decrease in glucose level in human ApoB100/CETP transgenic mouse at 20 mg/kg, po after 6 weeks relative to control; type: functional; set-up: scale not given: the % may be the effect or the level left
Mus musculus [19] = assay: Decrease in glucose level in human ApoB100/CETP transgenic mouse at 5 mg/kg, po after 6 weeks relative to control; type: functional; set-up: scale not given: the % may be the effect or the level left
Mus musculus [20] = assay: Decrease in total cholesterol level in human ApoB100/CETP transgenic mouse at 10 mg/kg, po after 6 weeks relative to control; type: functional; set-up: scale not given: the % may be the effect or the level left
[21] = molecular target: T4, Peroxisome proliferator-activated receptor alpha (Homo sapiens, UniProt Q07869); assay: Activity at human liver PPAR alpha expressed in HEK293 cells by PPAR-GAL4 transactivation assay; type: cell-based
T4 sequence (Q07869 whole entry): T3 sequence (whole entry)

[22] = Volume of distribution in Sprague-Dawley rat at 1.06 mg/kg, iv; type: ADME, organism-based; set-up: dose 1.06 mg/kg, route intravenous; details: in vivo, read-out: Vss; in short: as §3
Mus musculus [23] = assay: Increase in HDL level in human ApoB100/CETP transgenic mouse at 10 mg/kg, po after 6 weeks relative to control; type: functional
Mus musculus [24] = assay: Decrease in HbA1c level in human ApoB100/CETP transgenic mouse at 10 mg/kg, po after 6 weeks relative to control; type: functional; set-up: scale not given: the % may be the effect or the level left
Mus musculus [25] = assay: Decrease in LDL level in human ApoB100/CETP transgenic mouse at 10 mg/kg, po after 6 weeks relative to control; type: functional; set-up: scale not given: the % may be the effect or the level left
L6 [26] = assay: Effect on fatty acid oxidation in rat L6 cells; type: functional, cell-based; in short: as §4

## O=C(O)COc1ccc(SCC=C(c2ccc(Br)cc2)c2ccc(Br)cc2)cc1Cl
[1]
  EC50: 300 nM
[2]
  Activity: 167%
[3]
  clearance: 11.9 mL/min/kg
[4]
  Efficacy: > 12%
Mus musculus [5]
  Activity: 12%
Mus musculus [6]
  Activity: 4%
Mus musculus [7]
  Activity: 24%
Mus musculus [8]
  Activity: 2%
[9]
  Cmax: 508 ng/mL
Mus musculus [10]
  Activity: 11%
Mus musculus [11]
  Activity: 7%
[12]
  half-life: 59 min
Mus musculus [13]
  Activity: 5%
L6 [14]
  Activity: 109%
Mus musculus [15]
  Activity: 5%
Mus musculus [16]
  Activity: 7%
Mus musculus [17]
  Activity: 35%
Mus musculus [18]
  Activity: 5%
Mus musculus [19]
  Activity: 3%
Mus musculus [20]
  Activity: 14%
[21]
  EC50: > 10000 nM
[22]
  Vd: 0.3 L/kg
Mus musculus [23]
  Activity: 14%
Mus musculus [24]
  Activity: 9%
Mus musculus [25]
  Activity: 12%
L6 [26]
  EC50: 30 nM
